In the library only some 3.7% were active in any assay of this set; here they are far more common.
KCNQ1 inh – inhibitors of human KCNQ1 potassium channel. 310,000 tested, 1.3% active. P51787. B-score at 10 µM. CHO-K1 KCNQ1, FluxOR thallium flux fluorescence; active compounds read high;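 active = compounds whose thallium flux B-score, printed positive for inhibition, exceeds three library SD while starting fluorescence stays within three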;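 note: channel opened by potassium depolarization with thallium stimulus after 20 min compound exposure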
Kir21 inh – Kir2.1 (mouse) channel inhibition; P35561; HEK293-Kir2.1, FluxOR thallium flux fluorescence; active compounds read low; B-score at 10 µM; 310,000 tested, 0.85% active;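 active = fluorescence ratio B-score at or below minus 3 SD of library scores, with starting-brightness B-score within 2 SD, cut at about -4.2 in these data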;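 note: channel flux triggered by added potassium and thallium sulfate stimulus; B-score of peak minus minimum fluorescence over baseline after thallium stimulus; more negative B-score means stronger Kir2.1 block with less thallium influx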
KCNK3 block – human KCNK3 channel inhibition, primary screen; B-score at 10 µM; CHO-KCNK3 thallium flux, FluxOR fluorescence; active compounds read low; 340,000 tested, 0.84% active;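 active = B-score under library mean minus 4 SD, starting fluorescence ratio at most library mean plus 5 SD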;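 note: more negative B-score means stronger inhibition of thallium flux through KCNK3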
KCNQ1 pot – potentiators or activators of human KCNQ1 potassium channel | P51787 | CHO-K1 KCNQ1, thallium flux FluxOR fluorescence; active compounds read high | B-score at 10 µM | 310,000 tested, 0.35% active;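 active = fluorescence ratio B-score, a plate-corrected score, at least three library SD, with initial intensity B-score within 5 SD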
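assay system = KCNQ1-transfected CHO-K1 cells | medium = assay buffer with matched DMSO | probe or stimulus = depolarizing K+/Tl+ stimulus, K2SO4 and Tl2SO4 each 12.5 mM in 5x stock | dosing = single dose | incubation = dye 90 min, compound 20 min, room temperature | detection = kinetic FluxOR fluorescence, 10 s baseline plus 110 s post-stimulus | evaluation = ratio B score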
KCNK9 inh – blocks the human KCNK9 two-pore domain potassium channel | Q9NPC2 | HEK293 KCNK9, FluxOR thallium flux fluorescence; active compounds read low | B-score at 10 µM | 310,000 tested, 1.2% active | AID 488922;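 active = ratio B-score over 3 SD below the library mean, with starting fluorescence within 5 SD of its mean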;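 note: negative B-score means less thallium flux so channel inhibition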
Target sequence (Q9NPC2 whole entry, looked up, the tested form may be a part): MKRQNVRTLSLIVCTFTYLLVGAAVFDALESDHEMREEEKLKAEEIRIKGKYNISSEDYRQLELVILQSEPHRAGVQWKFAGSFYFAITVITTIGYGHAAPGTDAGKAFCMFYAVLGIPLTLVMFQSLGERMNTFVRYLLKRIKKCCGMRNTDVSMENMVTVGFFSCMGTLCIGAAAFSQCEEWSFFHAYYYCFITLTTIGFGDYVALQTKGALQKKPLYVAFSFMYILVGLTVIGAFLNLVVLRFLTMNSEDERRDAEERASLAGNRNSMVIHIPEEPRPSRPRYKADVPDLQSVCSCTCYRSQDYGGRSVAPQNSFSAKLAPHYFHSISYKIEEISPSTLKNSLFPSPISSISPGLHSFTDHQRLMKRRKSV
hERG rescue – hERG (human) protection from proarrhythmic block. CHO-hERG, FluxOR thallium flux, dofetilide IC70 present. Q12809. AID 1511. activation (rescue from dofetilide block), less the hit threshold, % at 10 µM. 310,000 tested, 0.51% active;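 active = activation above the mean of controls blocked by dofetilide plus 5 SD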;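 note: thallium influx through hERG after potassium depolarization seen as dye fluorescence rise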
Numbers without * were called inactive.

Results for Cc1ccc(S(=O)(=O)N2CCCC2C(=O)NCc2ccc3c(c2)OCO3)cc1 (stereo not given) ?
KCNQ1 inh: inactive; Kir21 inh: 0.12; KCNK3 block: inactive; KCNQ1 pot: inactive; KCNK9 inh: inactive; hERG rescue: 9.9*

How did CCOc1ccc2[nH]c(=O)c(CN(Cc3ccco3)C(CC)c3nnnn3Cc3ccccc3)cc2c1 (stereo not given) do in these assays?
KCNQ1 inh: 8*; Kir21 inh: 0.31; KCNK3 block: inactive; KCNQ1 pot: inactive; KCNK9 inh: inactive; hERG rescue: -7.8

How did CCOc1cc(CNc2ccccc2)cc(Br)c1OCC(=O)NC(C)(C)C do in these assays?
KCNQ1 inh: inactive; Kir21 inh: 0.01; KCNK3 block: inactive; KCNQ1 pot: inactive; KCNK9 inh: inactive; hERG rescue: -3.6

What do the screens show for `CC(C)(C)c1cc(N/C=C\c2nnnn2-c2ccc(Br)cc2)no1`?
KCNQ1 inh: inactive; Kir21 inh: -0.01; KCNK3 block: inactive; KCNQ1 pot: inactive; KCNK9 inh: inactive; hERG rescue: 7.3*

What do the screens show for `CNc1snc(C)c1C(=O)OC(C)C(=O)Nc1ccc(F)cc1` (stereo not given)?
KCNK3 block: inactive

What do the screens show for `Cc1ccc(-c2n[nH]c(=S)nc2-c2ccc(C)cc2)cc1`?
KCNQ1 inh: inactive; Kir21 inh: -0.46; KCNK3 block: inactive; KCNQ1 pot: inactive; KCNK9 inh: inactive; hERG rescue: 6.7*

How did CC(C)(C)NC(=O)C(=O)NNC(=O)COc1ccc(Br)cc1 do in these assays?
KCNQ1 inh: inactive; Kir21 inh: -0.57; KCNK3 block: inactive; KCNQ1 pot: 8*; KCNK9 inh: inactive; hERG rescue: 5.1*

Results for COC(=O)CNC(c1ccccc1)c1cc(Br)ccc1NS(=O)(=O)c1ccccc1 (stereo not given) ?
KCNQ1 inh: inactive; Kir21 inh: -0.06; KCNK3 block: inactive; KCNQ1 pot: inactive; KCNK9 inh: -6.6*; hERG rescue: -7.4

What do the screens show for `CC(C)(C)N1C(=O)[C@H]2[C@@H](c3ccc(Br)cc3)N3C(=O)N(c4cccc(Br)c4)C(=O)[C@@]3(Cc3ccccc3)[C@H]2C1=O`?
KCNQ1 inh: inactive; Kir21 inh: -1.01; KCNK3 block: inactive; KCNQ1 pot: inactive; KCNK9 inh: -6.87*; hERG rescue: -3.6

Results for Cc1nc(NC(=S)NC(=O)c2cccs2)ccc1Br ?
KCNQ1 inh: inactive; Kir21 inh: -2.6; KCNK3 block: inactive; KCNQ1 pot: 13*; KCNK9 inh: inactive; hERG rescue: -6.4

What do the screens show for `O=C(O)c1ccc(N2N=C(c3ccccc3)CC2c2ccccc2)cc1` (stereo not given)?
KCNQ1 inh: inactive; Kir21 inh: 0.23; KCNK3 block: inactive; KCNQ1 pot: inactive; KCNK9 inh: inactive; hERG rescue: -11.7

Results for CCOc1ncccc1C(=O)Nc1cccc(S(=O)(=O)N2CCOCC2)c1 ?
KCNK3 block: inactive

What do the screens show for `COc1ccc(S(=O)(=O)Nc2c(C)ccc3nsnc23)cc1OC`?
KCNQ1 inh: inactive; Kir21 inh: -5.12*; KCNK3 block: inactive; KCNQ1 pot: inactive; KCNK9 inh: inactive; hERG rescue: -3.3

Results for O=C(Nc1ccc(N2CCOCC2)cc1)c1cc2c(s1)CCCCC2 ?
KCNQ1 inh: inactive; Kir21 inh: 1.48; KCNK3 block: inactive; KCNQ1 pot: inactive; KCNK9 inh: inactive; hERG rescue: -6.8

How did Cc1ccccc1C(=O)NC(=S)N(C)C1CCCCC1 do in these assays?
KCNQ1 inh: inactive; Kir21 inh: 2.91; KCNK3 block: inactive; KCNQ1 pot: inactive; KCNK9 inh: inactive; hERG rescue: -4.3

How did COC(=O)C1CCN(C(=O)c2cc(-c3ccc(Cl)s3)nc3ccccc23)CC1 do in these assays?
KCNK3 block: -9.12*

What do the screens show for `CCC(CCC(=O)Nc1ccc(S(N)(=O)=O)cc1)C(=O)O` (stereo not given)?
KCNQ1 inh: inactive; Kir21 inh: -0.89; KCNK3 block: inactive; KCNQ1 pot: inactive; KCNK9 inh: inactive; hERG rescue: 5.1*

Results for Cn1c(=O)c2c(ncn2CC(=O)OCC(=O)NNC(=O)c2ccc(Cl)cc2)n(C)c1=O ?
KCNK3 block: inactive

Results for CCCCCC[N+](C)(C)CC/C=C1/c2ccccc2Sc2ccc(Cl)cc21 ?
KCNQ1 inh: inactive; Kir21 inh: -3.78; KCNK3 block: inactive; KCNQ1 pot: inactive; KCNK9 inh: -7.97*; hERG rescue: -16.9

How did Cc1ccc2c(CC(=O)OC(C)C(=O)Nc3ncc(Cl)cc3Cl)coc2c1 (stereo not given) do in these assays?
KCNQ1 inh: inactive; Kir21 inh: -4.48*; KCNK3 block: inactive; KCNQ1 pot: inactive; KCNK9 inh: inactive; hERG rescue: -6.1

Results for CCN(CC(=O)Nc1cccc(S(=O)(=O)N2CCOCC2)c1)Cc1ccccc1 ?
KCNQ1 inh: inactive; Kir21 inh: 0.06; KCNK3 block: inactive; KCNQ1 pot: inactive; KCNK9 inh: inactive; hERG rescue: -15.2

How did Clc1ccc(CONc2ncnc3nonc23)c(Cl)c1 do in these assays?
KCNQ1 inh: 7*; Kir21 inh: -1.59; KCNK3 block: inactive; KCNQ1 pot: inactive; KCNK9 inh: inactive; hERG rescue: -25.3

Results for S=C(NCCc1ccccc1)N1CCn2cccc2C1c1cccnc1 (stereo not given) ?
KCNQ1 inh: inactive; Kir21 inh: 0.17; KCNK3 block: inactive; KCNQ1 pot: 15*; KCNK9 inh: inactive; hERG rescue: -12.4

Results for CNC[C@H](O)c1cccc(O)c1 ?
KCNQ1 inh: inactive; Kir21 inh: -0.21; KCNK3 block: inactive; KCNQ1 pot: inactive; KCNK9 inh: inactive; hERG rescue: -4.4

What do the screens show for `Fc1cccc(/C=N/Nc2ccc3ccccc3n2)c1`?
KCNQ1 inh: inactive; Kir21 inh: -0.85; KCNK3 block: inactive; KCNQ1 pot: 58*; KCNK9 inh: inactive; hERG rescue: 10.1*

How did Cc1sc2ncnc(N3CCCCC3C)c2c1C (stereo not given) do in these assays?
KCNQ1 inh: inactive; Kir21 inh: -1.41; KCNK3 block: inactive; KCNQ1 pot: inactive; KCNK9 inh: inactive; hERG rescue: -13.9

How did N#CC1=C(N)Oc2ccc3ccc(O)cc3c2C1c1ccsc1 (stereo not given) do in these assays?
KCNQ1 inh: inactive; Kir21 inh: -5.05*; KCNK3 block: inactive; KCNQ1 pot: inactive; KCNK9 inh: inactive; hERG rescue: -22.0
